# Molecular target: Cruzipain (Trypanosoma cruzi, UniProt P25779)
# Experiment: Inhibition of Trypanosoma cruzi cruzain after 15 mins
# Conditions: read-out: IC50
# In short: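 Cruzain at 1.5 nM final in 100 mM acetate pH 5.5, 5 mM DTT, 0.01% Triton X-100; compounds as serial 2-fold dilutions pin-transferred in DMSO. 15 min room-temperature preincubation, then Z-FR-AMC 2 μM final. Kinetic fluorescence read at ex 340/em 450 nm. Percent inhibition from the first 60 s signal change versus no-enzyme and uninhibited controls (48 wells each).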
# Cruzipain, sequence (P25779 whole entry): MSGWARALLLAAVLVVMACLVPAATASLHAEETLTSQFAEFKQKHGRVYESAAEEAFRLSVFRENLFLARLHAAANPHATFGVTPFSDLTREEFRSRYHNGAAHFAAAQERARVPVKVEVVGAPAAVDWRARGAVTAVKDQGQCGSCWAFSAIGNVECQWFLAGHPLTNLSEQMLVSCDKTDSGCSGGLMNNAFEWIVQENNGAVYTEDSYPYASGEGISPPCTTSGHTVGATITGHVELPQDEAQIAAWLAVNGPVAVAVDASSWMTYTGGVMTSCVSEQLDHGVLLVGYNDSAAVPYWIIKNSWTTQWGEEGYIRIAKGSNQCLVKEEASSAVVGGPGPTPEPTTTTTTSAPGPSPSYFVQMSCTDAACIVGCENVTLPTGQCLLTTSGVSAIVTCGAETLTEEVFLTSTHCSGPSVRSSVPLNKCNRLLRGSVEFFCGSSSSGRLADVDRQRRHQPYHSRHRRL
row,IC50,Compound
1,1410 nM,N#Cc1nc(Nc2ccccc2)nc(NC2CCCCC2)n1
2,890 nM,CC(C)Nc1nc(C#N)nc(Nc2ccccc2)n1
3,890 nM,N#Cc1nc(NCC2CC2)nc(Nc2ccccc2)n1
4,890 nM,CCCCNc1nc(C#N)nc(Nc2ccccc2)n1
5,1260 nM,CNc1nc(C#N)nc(Nc2ccccc2)n1
6,890 nM,N#Cc1nc(NCCCCO)nc(Nc2ccccc2)n1
7,710 nM,CCNc1nc(C#N)nc(Nc2ccccc2)n1
8,1580 nM,N#Cc1nc(NCCO)nc(Nc2ccccc2)n1
9,316 nM,N#Cc1nc(NC2CCCC2)c2ncn(-c3cc(F)cc(F)c3)c2n1
10,50 nM,N#Cc1nc(NCC(F)F)c2ncn(-c3cc(F)cc(F)c3)c2n1
11,890 nM,CC(C)CNc1nc(C#N)nc(Nc2ccccc2)n1
12,790 nM,CCCNc1nc(C#N)nc(Nc2ccccc2)n1
13,63 nM,CCNc1nc(C#N)nc2c1ncn2-c1cccc(Cl)c1
14,71 nM,N#Cc1nc(NCC(F)F)c2ncn(-c3cccc(Cl)c3)c2n1

row,Compound,IC50
1,N#Cc1nc(Nc2ccccc2)nc(NC2CCCC2)n1,710 nM
2,N#Cc1nc(Nc2cc(F)cc(F)c2)c2ncn(C3CCCC3)c2n1,18 nM
